ChEMBL document CHEMBL1649427, “Inactivation of the glycoside hydrolase NagZ attenuates antipseudomonal beta-lactam resistance in Pseudomonas aeruginosa” (Antimicrob Agents Chemother, 2009)
Converted amounts (≈) assume the structure as drawn.

Assays:
Pseudomonas aeruginosa [1] = experiment: Antimicrobial activity against ampDh2 and ampDh3 gene-deficient Pseudomonas aeruginosa PAO1 after 18 hrs by broth microdilution method in presence of 0.5 mM nagZ inhibitor EtBuPUG; type: functional; details: PAO1, 18 h
Method in brief: (§1)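 Wells are then inoculated with 100 μl culture and incubated 18 h at 37°C. The MIC is the lowest concentration with no growth. Triplicate determinations.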

Pseudomonas aeruginosa [2] = experiment: Antimicrobial activity against ampDh3 gene-deficient Pseudomonas aeruginosa PAO1 after 18 hrs by broth microdilution method in presence; type: functional; details: PAO1, 18 h; method in brief: as §1
Pseudomonas aeruginosa [3] = experiment: Ratio of MIC for ampD gene-deficient Pseudomonas aeruginosa PAO1 after 18 hrs by broth microdilution method presence of 0.5 mM nagZ inhibitor EtBuPUG to MIC for […] gene-deficient Pseudomonas aeruginosa PAO1 in absence of nagZ inhibitor EtBuPUG; type: functional
Method in brief: (§2)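 Broth microdilution in Mueller-Hinton broth. Serial β-lactam dilutions in 80 μl broth, plus 20 μl EtBuPUG (5 mM stock in H₂O) or 20 μl H₂O, then 100 μl culture grown to OD600 ~0.5. Plates incubated at 37°C for 18 h. MIC read as the antibiotic concentration in wells with no growth, with and without inhibitor. Triplicate.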

Pseudomonas aeruginosa [4] = experiment: Antimicrobial activity against ampD gene-deficient Pseudomonas aeruginosa PAO1 after 18 hrs by broth microdilution method in presence of 0.5 mM nagZ inhibitor EtBuPUG; type: functional; details: PAO1, 18 h; method in brief: as §1
Pseudomonas aeruginosa [5] = experiment: Antimicrobial activity against Pseudomonas aeruginosa PAO1 harboring deltaampD::lox deltaampDh2::lox delta ampDh3::lox after 18 hrs by Etest; type: functional; details: PAO1, 18 h
Method in brief: (§3)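 Etest strips on Mueller-Hinton agar plates, run per the manufacturer's recommendations; MICs determined in triplicate.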

Pseudomonas aeruginosa [6] = experiment: Ratio of MIC for ampDh3 gene-deficient Pseudomonas aeruginosa PAO1 after 18 hrs by broth microdilution method presence of 0.5 mM nagZ inhibitor EtBuPUG to MIC for ampDh3 gene-deficient Pseudomonas aeruginosa PAO1 in absence of nagZ inhibitor EtBuPUG; type: functional; method in brief: as §2
Pseudomonas aeruginosa [7] = experiment: Antimicrobial activity against ampDDh2 gene-deficient Pseudomonas aeruginosa PAO1 after 18 hrs by broth microdilution method in presence of 0.5 mM nagZ inhibitor EtBuPUG; type: functional; details: PAO1, 18 h; method in brief: as §1
Pseudomonas aeruginosa [8] = experiment: Antimicrobial activity against ampDh3 gene-deficient Pseudomonas aeruginosa PAO1 after 18 hrs by broth microdilution method in presence of 0.5 mM nagZ inhibitor EtBuPUG; type: functional; details: PAO1, 18 h; method in brief: as §1
Pseudomonas aeruginosa [9] = experiment: Antimicrobial activity against ampDDh2 and ampDh3 gene-deficient Pseudomonas aeruginosa PAO1 after 18 hrs by broth microdilution method in presence of 0.5 mM nagZ inhibitor EtBuPUG; type: functional; details: PAO1, 18 h; method in brief: as §1
Pseudomonas aeruginosa [10] = experiment: Antimicrobial activity against Pseudomonas aeruginosa PAO1 after 18 hrs by using 30 ug/disk by agar diffusion method; type: functional
Method in brief: (§4)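 Cultures grown in Mueller-Hinton broth at 37°C to OD600 ~0.5, pelleted, resuspended in 2 ml broth and streaked on Mueller-Hinton agar. Inhibition zone diameter measured after overnight incubation at 37°C. Triplicate determinations.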

Pseudomonas aeruginosa [11] = experiment: Antimicrobial activity against Pseudomonas aeruginosa PAO1 after 18 hrs by using 30 ug/disk by agar diffusion method in presence of 0.5 mM nagZ inhibitor EtBuPUG; type: functional
Method in brief: (§5)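 Cultures grown in Mueller-Hinton broth at 37°C to OD600 ~0.5, pelleted, resuspended in 2 ml broth and streaked on Mueller-Hinton agar. […] Inhibition zone diameter measured after overnight incubation at 37°C. Triplicate determinations.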

Pseudomonas aeruginosa [12] = experiment: Antimicrobial activity against Pseudomonas aeruginosa PAO1 harboring deltaampD::lox deltaampDh2::lox deltaampDh3::lox deltanagZ::Gm after 18 hrs by Etest; type: functional; details: PAO1, 18 h; method in brief: as §3
Pseudomonas aeruginosa [13] = experiment: Ratio of MIC for Pseudomonas aeruginosa PAO1 harboring deltaampD::lox deltaampDh2::lox deltaampDh3::lox to MIC for Pseudomonas aeruginosa PAO1 harboring deltaampD::lox deltaampDh2::lox deltaampDh3::lox deltanagZ::Gm
Pseudomonas aeruginosa [14] = experiment: Antimicrobial activity against ampDh2 gene-deficient Pseudomonas aeruginosa PAO1 using 30 ug/disk by agar diffusion method; type: functional; method in brief: as §4
Pseudomonas aeruginosa [15] = experiment: Antimicrobial activity against Pseudomonas aeruginosa PAO1 harboring deltaampD::lox deltaampDh2::lox delta ampDh3::lox and plasmid pUCP27 after 18 hrs by Etest; type: functional; details: PAO1, 18 h
Method in brief: (§6)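 Etest strips on Mueller-Hinton agar supplemented with 75 μg/ml tetracycline to maintain the vector or complementation plasmid, run per the manufacturer's recommendations; triplicate determinations.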

Pseudomonas aeruginosa [16] = experiment: Antimicrobial activity against ampDDh2 gene-deficient Pseudomonas aeruginosa PAO1 after 18 hrs by broth microdilution method in presence; type: functional; details: PAO1, 18 h; method in brief: as §1
Pseudomonas aeruginosa [17] = experiment: Antimicrobial activity against ampD gene-deficient Pseudomonas aeruginosa PAO1 after 18 hrs by broth microdilution method in absence of EtBuPUG; details: PAO1, 18 h
Pseudomonas aeruginosa [18] = experiment: Antimicrobial activity against ampDh2 and ampDh3 gene-deficient Pseudomonas aeruginosa PAO1 after 18 hrs by broth microdilution method; type: functional; details: PAO1, 18 h; method in brief: as §1
Pseudomonas aeruginosa [19] = experiment: Ratio of MIC for ampDh2 gene-deficient Pseudomonas aeruginosa PAO1 after 18 hrs by broth microdilution method in presence of 0.5 mM nagZ inhibitor EtBuPUG to MIC for ampDh2 gene-deficient Pseudomonas aeruginosa PAO1 in absence of nagZ inhibitor EtBuPUG; type: functional; method in brief: as §2
Pseudomonas aeruginosa [20] = experiment: Antimicrobial activity against Pseudomonas aeruginosa PAO1 after 18 hrs by broth microdilution method in presence of 0.5 mM nagZ inhibitor EtBuPUG; type: functional; details: PAO1, 18 h; method in brief: as §1
Pseudomonas aeruginosa [21] = experiment: Antimicrobial activity against nagZ gene-deficient Pseudomonas aeruginosa PAO1 after 18 hrs by broth microdilution method; type: functional; details: PAO1, 18 h
Method in brief: (§7)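 CLSI broth microdilution in cation-adjusted Mueller-Hinton medium with serial β-lactam dilutions. Each well holds 200 μl broth inoculated with ~10⁴ cells from starter cultures at OD600 ~0.5. Plates shaken at 37°C for 18 h. The MIC is read as the lowest antibiotic concentration showing no growth. Triplicate determinations.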

Pseudomonas aeruginosa [22] = experiment: Antimicrobial activity against ampDh2 gene-deficient Pseudomonas aeruginosa PAO1 after 18 hrs by broth microdilution method in absence of EtBuPUG; details: PAO1, 18 h
Pseudomonas aeruginosa [23] = experiment: Antimicrobial activity against ampDDh3 gene-deficient Pseudomonas aeruginosa PAO1 after 18 hrs by broth microdilution method in presence; type: functional; details: PAO1, 18 h; method in brief: as §1
Pseudomonas aeruginosa [24] = experiment: Antimicrobial activity against ampDh2 gene-deficient Pseudomonas aeruginosa PAO1 using 30 ug/disk by agar diffusion method in presence of 0.5 mM nagZ inhibitor EtBuPUG; type: functional; method in brief: as §5
Pseudomonas aeruginosa [25] = experiment: Antimicrobial activity against ampDh2 gene-deficient Pseudomonas aeruginosa PAO1 after 18 hrs by broth microdilution method in presence of 0.5 mM nagZ inhibitor EtBuPUG; type: functional; details: PAO1, 18 h; method in brief: as §1
Pseudomonas aeruginosa [26] = experiment: Antimicrobial activity against ampDDh2 and ampDh3 gene-deficient Pseudomonas aeruginosa PAO1 after 18 hrs using […] by agar diffusion method in presence of 0.5 mM nagZ inhibitor EtBuPUG; type: functional; method in brief: as §4
Pseudomonas aeruginosa [27] = experiment: Antimicrobial activity against Pseudomonas aeruginosa PAO1 harboring deltaampD::lox deltaampDh2::lox delta ampDh3::lox and wild type nagZ gene after 18 hrs by Etest; type: functional; details: PAO1, 18 h; method in brief: as §6
Pseudomonas aeruginosa [28] = experiment: Antimicrobial activity against Pseudomonas aeruginosa PAO1 after 18 hrs by broth microdilution method; type: functional; details: PAO1, 18 h; method in brief: as §7
Pseudomonas aeruginosa [29] = experiment: Antimicrobial activity against ampDDh3 gene-deficient Pseudomonas aeruginosa PAO1 after 18 hrs by broth microdilution method in presence of 0.5 mM nagZ inhibitor EtBuPUG; type: functional; details: PAO1, 18 h; method in brief: as §1
Pseudomonas aeruginosa [30] = experiment: Antimicrobial activity against ampDDh2 and ampDh3 gene-deficient Pseudomonas aeruginosa PAO1 after 18 hrs using […] by agar diffusion method; type: functional; method in brief: as §5

CC(C)(O/N=C(\C(=O)N[C@@H]1C(=O)N2C(C(=O)[O-])=C(C[n+]3ccccc3)CS[C@H]12)c1csc(N)n1)C(=O)O [CEFTAZIDIME]
MIC (Pseudomonas aeruginosa [1]): 0.75 µg/mL | MIC (Pseudomonas aeruginosa [2]): 1 µg/mL (≈ 1.83 µM) | Ratio (Pseudomonas aeruginosa [3]): 2 | MIC (Pseudomonas aeruginosa [4]): 4 µg/mL | MIC (Pseudomonas aeruginosa [5]): 48 µg/mL (≈ 87.8 µM) | Ratio (Pseudomonas aeruginosa [6]): 2 | MIC (Pseudomonas aeruginosa [7]): 6 µg/mL | MIC (Pseudomonas aeruginosa [8]): 0.5 µg/mL | MIC (Pseudomonas aeruginosa [9]): 48 µg/mL | inhibition zone (IZ) (Pseudomonas aeruginosa [10]): 11.4 mm | inhibition zone (IZ) (Pseudomonas aeruginosa [11]): 13.1 mm | MIC (Pseudomonas aeruginosa [12]): 12 µg/mL (≈ 22 µM) | Ratio (Pseudomonas aeruginosa [13]): 4 | inhibition zone (IZ) (Pseudomonas aeruginosa [14]): 10.1 mm | MIC (Pseudomonas aeruginosa [15]): 12 µg/mL (≈ 22 µM) | MIC (Pseudomonas aeruginosa [16]): 12 µg/mL (≈ 22 µM) | MIC (Pseudomonas aeruginosa [17]): 8 µg/mL (≈ 14.6 µM) | MIC (Pseudomonas aeruginosa [18]): 0.75 µg/mL (≈ 1.37 µM) | Ratio (Pseudomonas aeruginosa [19]): 4 | MIC (Pseudomonas aeruginosa [20]): 0.5 µg/mL | MIC (Pseudomonas aeruginosa [21]): 0.5 µg/mL (≈ 0.915 µM) | MIC (Pseudomonas aeruginosa [22]): 0.75 µg/mL (≈ 1.37 µM) | MIC (Pseudomonas aeruginosa [23]): 48 µg/mL (≈ 87.8 µM) | inhibition zone (IZ) (Pseudomonas aeruginosa [24]): 12.3 mm | MIC (Pseudomonas aeruginosa [25]): 0.19 µg/mL | inhibition zone (IZ) (Pseudomonas aeruginosa [26]): 9.5 mm | MIC (Pseudomonas aeruginosa [27]): 48 µg/mL (≈ 87.8 µM) | MIC (Pseudomonas aeruginosa [28]): 1 µg/mL (≈ 1.83 µM) | MIC (Pseudomonas aeruginosa [29]): 48 µg/mL | inhibition zone (IZ) (Pseudomonas aeruginosa [30]): 9.2 mm
